ChEMBL document CHEMBL1124547, “Prodrugs of the selective antiherpesvirus agent 9-[4-hydroxy-3-(hydroxymethyl)but-1-yl]guanine (BRL 39123) with improved gastrointestinal absorption properties” (J Med Chem, 1989)

tested on: Mus musculus; assay: Concentration of 9-[4-Hydroxy-3-(hydroxymethyl)but-1-yl)guanine in blood of mice after 1 hour upon oral administration; assay type: functional, organism-based
How it was run: (§1)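 Female Balb/c mice (20 g), food withheld 18 h, got one oral gavage dose of 0.2 mmol/kg in 0.1 mL 1% (carboxymethyl)cellulose. Blood was drawn by heparinized cardiac puncture at 0.25, 1 and 3 h, with three mice pooled per time point. It was treated with an equal volume of 16% TCA, centrifuged and NaHCO3-neutralized. The guanine analyte was measured by C18 HPLC at 254 nm in duplicate.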

| Compound | Concentration |
| --- | --- |
| CCCC(=O)OCC(CO)CCn1cnc2cnc(N)nc21 (stereo not given) | 28 µM |
| CCCCOc1nc(N)nc2c1ncn2CCC(CO)CO | 5.2 µM |
| COc1nc(N)nc2c1ncn2CCC(CO)CO | 0.9 µM |
| COC(=O)OCC(CO)CCn1cnc2cnc(N)nc21 (stereo not given) | 22 µM |
| Nc1ncc2ncn(CCC3COP(=O)(O)OC3)c2n1 (stereo not given) | 1 µM |
| CCOc1nc(N)nc2c1ncn2CCC(CO)CO | 8 µM |
| Nc1nc(Oc2ccccc2)c2ncn(CCC(CO)CO)c2n1 | < 0.5 µM |
| CC(=O)OCC(CO)CCn1cnc2cnc(N)nc21 (stereo not given) | 20 µM |
| CC(C)Oc1nc(N)nc2c1ncn2CCC(CO)CO | 3.8 µM |
| Nc1ncc2ncn(CCC(CO)COC(=O)c3ccccc3)c2n1 (stereo not given) | 26 µM |

tested on: Mus musculus; assay: Concentration of 2-Amino-9-(4-hydroxy-3-hydroxymethyl)but-1-yl)purine in blood of mice after 1 hour upon oral administration; assay type: functional, organism-based
How it was run: (§2)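 Single oral gavage dose of 0.2 mmol/kg in 0.1 mL 1% (carboxymethyl)cellulose to female Balb/c mice (20 g), fasted 18 h. Heparinized cardiac-puncture blood was taken at 0.25, 1 and 3 h, pooled equally from three mice per time point, and deproteinized with an equal volume of 16% TCA. Supernatant was neutralized with NaHCO3 and run on C18 HPLC in duplicate in 5 mM KH2PO4. The 2-aminopurine was read at 310 nm; detection limit 1 μM.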

| Compound | Concentration |
| --- | --- |
| CCCC(=O)OCC(CO)CCn1cnc2cnc(N)nc21 (stereo not given) | 7 µM |
| CCCCOc1nc(N)nc2c1ncn2CCC(CO)CO | 11 µM |
| COc1nc(N)nc2c1ncn2CCC(CO)CO | 7 µM |
| COC(=O)OCC(CO)CCn1cnc2cnc(N)nc21 (stereo not given) | 4 µM |
| Nc1ncc2ncn(CCC3COP(=O)(O)OC3)c2n1 (stereo not given) | < 1 µM |
| CCOc1nc(N)nc2c1ncn2CCC(CO)CO | 11 µM |
| Nc1nc(Oc2ccccc2)c2ncn(CCC(CO)CO)c2n1 | 7 µM |
| CC(=O)OCC(CO)CCn1cnc2cnc(N)nc21 (stereo not given) | 3 µM |
| CC(C)Oc1nc(N)nc2c1ncn2CCC(CO)CO | 12 µM |
| Nc1ncc2ncn(CCC(CO)COC(=O)c3ccccc3)c2n1 (stereo not given) | 8 µM |

tested on: Mus musculus; assay: Concentration of 9-[4-Hydroxy-3-(hydroxymethyl)but-1-yl)guanine in blood of mice after 0.25 hours upon oral administration; assay type: functional, organism-based; how it was run: as §1

| Compound | Concentration |
| --- | --- |
| CCCC(=O)OCC(CO)CCn1cnc2cnc(N)nc21 (stereo not given) | 64 µM |
| CCCCOc1nc(N)nc2c1ncn2CCC(CO)CO | 5.7 µM |
| COc1nc(N)nc2c1ncn2CCC(CO)CO | 0.6 µM |
| COC(=O)OCC(CO)CCn1cnc2cnc(N)nc21 (stereo not given) | 54 µM |
| Nc1ncc2ncn(CCC3COP(=O)(O)OC3)c2n1 (stereo not given) | 1 µM |
| CCOc1nc(N)nc2c1ncn2CCC(CO)CO | 6.8 µM |
| Nc1nc(Oc2ccccc2)c2ncn(CCC(CO)CO)c2n1 | < 0.5 µM |
| CC(=O)OCC(CO)CCn1cnc2cnc(N)nc21 (stereo not given) | 51 µM |
| CC(C)Oc1nc(N)nc2c1ncn2CCC(CO)CO | 9.2 µM |
| Nc1ncc2ncn(CCC(CO)COC(=O)c3ccccc3)c2n1 (stereo not given) | 63 µM |

tested on: Mus musculus; assay: Concentration of 2-Amino-9-(4-hydroxy-3-hydroxymethyl)but-1-yl)purine in blood of mice after 0.25 hours upon oral administration; assay type: functional, organism-based; how it was run: as §2

| Compound | Concentration |
| --- | --- |
| CCCC(=O)OCC(CO)CCn1cnc2cnc(N)nc21 (stereo not given) | 57 µM |
| CCCCOc1nc(N)nc2c1ncn2CCC(CO)CO | 19 µM |
| COc1nc(N)nc2c1ncn2CCC(CO)CO | 8 µM |
| COC(=O)OCC(CO)CCn1cnc2cnc(N)nc21 (stereo not given) | 55 µM |
| Nc1ncc2ncn(CCC3COP(=O)(O)OC3)c2n1 (stereo not given) | < 1 µM |
| CCOc1nc(N)nc2c1ncn2CCC(CO)CO | 25 µM |
| Nc1nc(Oc2ccccc2)c2ncn(CCC(CO)CO)c2n1 | 8 µM |
| CC(=O)OCC(CO)CCn1cnc2cnc(N)nc21 (stereo not given) | 38 µM |
| CC(C)Oc1nc(N)nc2c1ncn2CCC(CO)CO | 43 µM |
| Nc1ncc2ncn(CCC(CO)COC(=O)c3ccccc3)c2n1 (stereo not given) | 71 µM |

tested on: Mus musculus; assay: Concentration of 9-[4-Hydroxy-3-(hydroxymethyl)but-1-yl)guanine in blood of mice after 3 hours upon oral administration; assay type: functional, organism-based; how it was run: as §1

| Compound | Concentration |
| --- | --- |
| CCCC(=O)OCC(CO)CCn1cnc2cnc(N)nc21 (stereo not given) | 2 µM |
| CCCCOc1nc(N)nc2c1ncn2CCC(CO)CO | < 0.5 µM |
| COc1nc(N)nc2c1ncn2CCC(CO)CO | < 0.5 µM |
| COC(=O)OCC(CO)CCn1cnc2cnc(N)nc21 (stereo not given) | 2.6 µM |
| Nc1ncc2ncn(CCC3COP(=O)(O)OC3)c2n1 (stereo not given) | 2.6 µM |
| CCOc1nc(N)nc2c1ncn2CCC(CO)CO | 0.9 µM |
| Nc1nc(Oc2ccccc2)c2ncn(CCC(CO)CO)c2n1 | < 0.5 µM |
| CC(=O)OCC(CO)CCn1cnc2cnc(N)nc21 (stereo not given) | 1.2 µM |
| CC(C)Oc1nc(N)nc2c1ncn2CCC(CO)CO | < 0.5 µM |
| Nc1ncc2ncn(CCC(CO)COC(=O)c3ccccc3)c2n1 (stereo not given) | 1.1 µM |

tested on: Mus musculus; assay: Concentration of 2-Amino-9-(4-hydroxy-3-hydroxymethyl)but-1-yl)purine in blood of mice after 3 hours upon oral administration; assay type: functional, organism-based; how it was run: as §2

| Compound | Concentration |
| --- | --- |
| CCCC(=O)OCC(CO)CCn1cnc2cnc(N)nc21 (stereo not given) | < 1 µM |
| CCCCOc1nc(N)nc2c1ncn2CCC(CO)CO | 1 µM |
| COc1nc(N)nc2c1ncn2CCC(CO)CO | 2 µM |
| COC(=O)OCC(CO)CCn1cnc2cnc(N)nc21 (stereo not given) | < 1 µM |
| Nc1ncc2ncn(CCC3COP(=O)(O)OC3)c2n1 (stereo not given) | < 1 µM |
| CCOc1nc(N)nc2c1ncn2CCC(CO)CO | < 1 µM |
| Nc1nc(Oc2ccccc2)c2ncn(CCC(CO)CO)c2n1 | < 1 µM |
| CC(=O)OCC(CO)CCn1cnc2cnc(N)nc21 (stereo not given) | < 1 µM |
| CC(C)Oc1nc(N)nc2c1ncn2CCC(CO)CO | 1 µM |
| Nc1ncc2ncn(CCC(CO)COC(=O)c3ccccc3)c2n1 (stereo not given) | < 1 µM |
